The results in this text go back to ChEMBL document CHEMBL1138837, “Structure-activity study on the Phe side chain arrangement of endomorphins using conformationally constrained analogues” (J Med Chem, 2004).

For data set [1], the target named is Delta-type opioid receptor (Rattus norvegicus, UniProt P33533). Description: Displacement of [3H]Ile5,6-deltorphin II from opioid receptor delta 1 of rat brain membranes. The data set is classed as cell membranes, Membrane. (In general: Displacement assays read how much labelled ligand stays bound in the presence of the test substance.)
Chain of Delta-type opioid receptor (P33533 whole entry): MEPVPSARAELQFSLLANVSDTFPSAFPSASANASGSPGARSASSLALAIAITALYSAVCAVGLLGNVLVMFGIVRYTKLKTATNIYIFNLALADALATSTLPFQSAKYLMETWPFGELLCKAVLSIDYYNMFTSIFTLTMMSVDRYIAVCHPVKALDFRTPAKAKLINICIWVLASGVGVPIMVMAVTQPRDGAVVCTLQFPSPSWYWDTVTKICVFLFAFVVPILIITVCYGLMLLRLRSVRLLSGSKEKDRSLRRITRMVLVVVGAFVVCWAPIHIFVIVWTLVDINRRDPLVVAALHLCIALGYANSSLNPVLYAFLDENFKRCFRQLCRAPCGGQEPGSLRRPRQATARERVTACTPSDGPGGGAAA
The species named for data set [2] is Rattus norvegicus. The experiment in a line: In vitro effective dose against [35S]GTP-gamma-S, binding to rat brain membranes. The data set is classed as functional. The conditions noted are these: Membrane. Put shortly: (§1)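 Rat brain membranes (about 10 µg protein) with 0.05 nM [35S]GTPγS, 100 µM GDP and compound at 10^-9–10^-5 M, in Tris-EGTA buffer (1 mM EGTA, 3 mM MgCl2, NaCl, pH 7.4), at 30 °C for 60 min. Basal binding was measured without compound; nonspecific binding with 100 µM GTPγS. GF/B filtration was used, with three experiments in triplicate. Stimulation is expressed as percent of specific binding.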
In general terms: Binding of GTPγS marks nucleotide exchange on a G protein.

The species named for data set [3] is Rattus norvegicus. The experiment in a line: In vitro percent maximal stimulation of [35S]GTP-gamma-S, binding by the compound in rat brain membranes. It is filed as functional. The conditions noted are these: Membrane. The gist of the method:
as §1

Data set [4] concerns the target Mu-type opioid receptor (Cavia porcellus, UniProt P97266). The experiment in a line: Inhibition of Opioid receptor mu 1 of guinea pig ileum. The data set is classed as tissue-based. The gist of the method:
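Guinea pig ileum in Krebs solution at 37 °C, initial tension 0.8 g, equilibrated 60 min under electrical stimulation. Electrically evoked contractions were inhibited, using noncumulative dose–response curves, with IC50 from sigmoidal curve fitting.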

For data set [5], the target named is T1, Mu-type opioid receptor (Rattus norvegicus, UniProt P33535). The experiment in a line: Displacement of [3H]DAMGO from Opioid receptor mu 1 of rat brain membranes. It is filed as cell membranes, Membrane.
T1 sequence (P33535 whole entry): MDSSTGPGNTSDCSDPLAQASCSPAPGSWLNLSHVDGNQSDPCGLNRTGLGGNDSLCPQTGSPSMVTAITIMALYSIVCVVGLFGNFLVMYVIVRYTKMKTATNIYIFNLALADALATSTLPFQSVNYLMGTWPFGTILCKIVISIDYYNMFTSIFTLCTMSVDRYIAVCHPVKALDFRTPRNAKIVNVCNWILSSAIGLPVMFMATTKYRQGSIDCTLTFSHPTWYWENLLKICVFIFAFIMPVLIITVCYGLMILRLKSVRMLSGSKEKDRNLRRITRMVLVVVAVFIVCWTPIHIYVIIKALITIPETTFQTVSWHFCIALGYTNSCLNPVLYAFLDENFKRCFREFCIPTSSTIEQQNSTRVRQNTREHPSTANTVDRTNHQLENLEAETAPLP
Data set [6] concerns the target Mu-type opioid receptor (Mus musculus, UniProt P42866). The experiment in a line: Inhibition of Mu opioid receptor of mouse vas deferens. The gist of the method:
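Mouse vas deferens in Mg-free Krebs at 31 °C, 0.1 g initial tension, equilibrated 30 min under electrical stimulation. Inhibition of evoked contractions was measured with noncumulative dose–response curves, and IC50 was obtained by sigmoidal fitting.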

Data set [7] concerns the target T1, Mu-type opioid receptor. The experiment in a line: Displacement of [3H]endomorphin-2 from Opioid receptor mu 1 of rat brain membranes. It is filed as cell membranes, Membrane.
The target in data set [8] is T1, Mu-type opioid receptor. The experiment in a line: In vitro binding affinity towards Opioid receptor mu 1 in rat brain membranes. The data set is classed as cell membranes. The gist of the method:
(§2)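 Wistar rat brain membranes without cerebellum (300–500 µg protein) in 50 mM Tris-HCl, pH 7.4, for competition binding. Incubation was stopped by vacuum filtration on GF/C filters, with two ice-cold buffer washes, then scintillation counting. Nonspecific binding was defined with 10 µM naloxone. Each assay was run in duplicate and repeated at least three times, with nonlinear least-squares fitting.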

Data set [9] concerns the target T1, Mu-type opioid receptor. The experiment in a line: Affinity for Opioid receptor mu 1 in rat brain membranes. It is filed as cell membranes. Put shortly:
as §2

Data set [10] in a line: Half-life in rat brain homogenate. The data set is classed as ADME. The gist of the method:
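Peptide from a 1 mM stock in 50 mM Tris-HCl, pH 7.4, was incubated at 37 °C with rat brain homogenate (5.4 mg/mL protein). Timed aliquots were acidified with 0.1 M HCl, centrifuged, and analysed by RP-HPLC with UV detection at 216 nm. The rate constant came from ln(A/A0) versus time (at least five points). Half-life assumed pseudo-first-order kinetics, from 3–5 measurements.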

Residues, ends and D or L forms follow the SMILES beside them. A value given as a limit tells only on which side of the number the result lay.

Chain of Mu-type opioid receptor (Mus musculus, UniProt P42866) (P42866 whole entry): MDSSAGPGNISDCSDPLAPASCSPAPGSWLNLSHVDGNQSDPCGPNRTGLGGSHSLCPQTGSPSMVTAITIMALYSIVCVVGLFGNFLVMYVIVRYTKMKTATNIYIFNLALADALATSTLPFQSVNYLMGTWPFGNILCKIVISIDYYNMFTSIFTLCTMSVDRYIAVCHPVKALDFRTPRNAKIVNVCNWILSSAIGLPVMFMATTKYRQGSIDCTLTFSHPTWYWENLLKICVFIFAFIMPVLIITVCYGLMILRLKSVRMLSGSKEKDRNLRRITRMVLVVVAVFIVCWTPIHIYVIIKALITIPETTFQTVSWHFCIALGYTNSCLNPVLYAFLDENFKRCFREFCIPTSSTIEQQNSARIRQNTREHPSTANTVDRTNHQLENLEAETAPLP
Chain of Mu-type opioid receptor (Cavia porcellus, UniProt P97266) (P97266 whole entry): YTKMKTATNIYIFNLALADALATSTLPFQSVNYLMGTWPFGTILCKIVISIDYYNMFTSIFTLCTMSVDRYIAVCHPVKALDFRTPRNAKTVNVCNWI

Take `C[C@H](c1ccccc1)[C@H](NC(=O)[C@@H]1CCCN1C(=O)[C@@H](N)Cc1ccc(O)cc1)C(=O)N[C@@H](Cc1ccccc1)C(N)=O`: the Ki – broadly, the equilibrium dissociation constant of an inhibitor or competing ligand from its target – in data set [1] was over 10000 nM. Further, the ED50 in the data set listed under Rattus norvegicus [2] is 1800 nM. The compound further displayed a Max stimulation in the data set listed under Rattus norvegicus [3] of 146%.

For `C[C@@H](c1ccccc1)[C@@H](NC(=O)[C@H](Cc1ccccc1)NC(=O)[C@@H]1CCCN1C(=O)[C@@H](N)Cc1ccc(O)cc1)C(N)=O`, the inhibitory constant (Ki) is over 10000 nM in data set [1], 104 nM on Mu-type opioid receptor [5] and 47.7 nM on Mu-type opioid receptor [7]. The compound further had an ED50 in the data set filed under Rattus norvegicus [2] of 572 nM. The IC50 (in general, the concentration needed to halve the response being measured) against Mu-type opioid receptor [4] is 589 nM; at Mu-type opioid receptor [6] it was over 10000 nM. The compound further displayed a Max stimulation in the data set listed under Rattus norvegicus [3] of 115%.

As to `C[C@H](c1ccccc1)[C@H](NC(=O)[C@H](Cc1ccccc1)NC(=O)[C@@H]1CCCN1C(=O)[C@@H](N)Cc1ccc(O)cc1)C(N)=O`, the Ki in data set [1] amounted to 4900 nM; at Mu-type opioid receptor [5], 69.5 nM; at Mu-type opioid receptor [7] it was 23.4 nM. The ED50 in the data set listed under Rattus norvegicus [2] amounted to 455 nM. Also, the half-maximal inhibitory concentration (IC50) is 89.9 nM against Mu-type opioid receptor [4] and 235 nM at Mu-type opioid receptor [6]. Moreover, in the data set filed under Rattus norvegicus [3], the Max stimulation came to 132%.

As for `N[C@@H](Cc1ccc(O)cc1)C(=O)N1CCC[C@H]1C(=O)N[C@@H](Cc1ccccc1)C(=O)O` (H-Tyr-Pro-Phe-OH), the IC50 at Mu-type opioid receptor [8] worked out at 161 nM. The compound further came in with a Ki on Mu-type opioid receptor [9] of 46.3 nM.

For the compound `C[C@@H](c1ccccc1)[C@H](NC(=O)[C@H](Cc1c[nH]c2ccccc12)NC(=O)[C@@H]1CCCN1C(=O)[C@@H](N)Cc1ccc(O)cc1)C(N)=O`, the ED50 in the data set listed under Rattus norvegicus [2] was 114 nM. In addition, the Ki at Mu-type opioid receptor [5] stood at 0.8 nM; on Mu-type opioid receptor [7], 0.47 nM. For the same compound, the half-life (as a rule, the time in which the quantity being followed falls by half) in data set [10] worked out at 10.7 min. Besides, the Max stimulation in the data set listed under Rattus norvegicus [3] is 163%.

Consider `C[C@H](c1ccccc1)[C@@H](NC(=O)[C@@H]1CCCN1C(=O)[C@@H](N)Cc1ccc(O)cc1)C(=O)N[C@@H](Cc1ccccc1)C(N)=O`, for which affinity in data set [1] was put at a Ki of 6760 nM. In addition, the ED50 in the data set listed under Rattus norvegicus [2] turned out to be 7.7 nM. Further, the Max stimulation in the data set filed under Rattus norvegicus [3] was 105%.

On to `C[C@@H](c1ccccc1)[C@H](NC(=O)[C@H](Cc1ccccc1)NC(=O)[C@@H]1CCCN1C(=O)[C@@H](N)Cc1ccc(O)cc1)C(N)=O`, for which the figures for the Ki (in [1]; on Mu-type opioid receptor [5]; at Mu-type opioid receptor [7]) were 6360 nM, 1.67 nM and 0.97 nM, respectively. In addition, the ED50 in the data set filed under Rattus norvegicus [2] was found to be 139 nM. The IC50 was determined as 3.46 nM at Mu-type opioid receptor [4] and 9.15 nM against Mu-type opioid receptor [6]. The compound further yielded a half-life in [10] of 16.1 min. In the data set listed under Rattus norvegicus [3], this compound returned a Max stimulation of 148%.

Take `C[C@@H](c1ccccc1)[C@@H](NC(=O)[C@@H]1CCCN1C(=O)[C@@H](N)Cc1ccc(O)cc1)C(=O)N[C@@H](Cc1ccccc1)C(N)=O`: in [1], the inhibitory constant (Ki) was over 10000 nM. This compound came in with an ED50 in the data set listed under Rattus norvegicus [2] of 53 nM. Moreover, in the data set listed under Rattus norvegicus [3], the Max stimulation came out at 103%.

The compound `C[C@@H](c1ccccc1)[C@H](NC(=O)[C@@H]1CCCN1C(=O)[C@@H](N)Cc1ccc(O)cc1)C(=O)N[C@@H](Cc1ccccc1)C(N)=O` had a Ki in [1] of 179 nM. The ED50 in the data set filed under Rattus norvegicus [2] worked out at 1610 nM. In the data set filed under Rattus norvegicus [3], this compound returned a Max stimulation of 160%.

Consider `NC(=O)[C@H](Cc1ccccc1)NC(=O)[C@H](Cc1ccccc1)NC(=O)[C@@H]1CCCN1C(=O)[C@@H](N)Cc1ccc(O)cc1` [ENDOMORPHIN 2], for which the half-life in data set [10] came to 3.8 min. Also, the Max stimulation in the data set listed under Rattus norvegicus [3] amounted to 213%.

Consider `C[C@H](c1ccccc1)[C@@H](NC(=O)[C@H](Cc1c[nH]c2ccccc12)NC(=O)[C@@H]1CCCN1C(=O)[C@@H](N)Cc1ccc(O)cc1)C(N)=O`, for which the ED50 in the data set filed under Rattus norvegicus [2] amounted to 1490 nM. In addition, the Ki on Mu-type opioid receptor [5] is 45.3 nM; on Mu-type opioid receptor [7], 43.6 nM. The compound also had a Max stimulation in the data set listed under Rattus norvegicus [3] of 114%.

`C[C@H](c1ccccc1)[C@@H](NC(=O)[C@H](Cc1ccccc1)NC(=O)[C@@H]1CCCN1C(=O)[C@@H](N)Cc1ccc(O)cc1)C(N)=O`: the Ki worked out at 5180 nM in data set [1], 250 nM on Mu-type opioid receptor [5] and 127 nM at Mu-type opioid receptor [7]. The compound further yielded an ED50 in the data set listed under Rattus norvegicus [2] of 104 nM. Besides, the IC50 at Mu-type opioid receptor [4] is 816 nM; at Mu-type opioid receptor [6] it was over 10000 nM. In the data set listed under Rattus norvegicus [3], this compound displayed a Max stimulation of 108%.

Turning to `C[C@@H](c1ccccc1)[C@@H](NC(=O)[C@H](Cc1c[nH]c2ccccc12)NC(=O)[C@@H]1CCCN1C(=O)[C@@H](N)Cc1ccc(O)cc1)C(N)=O`, in the data set filed under Rattus norvegicus [2], the ED50 is 784 nM. In addition, the figures for the Ki on Mu-type opioid receptor [5] and on Mu-type opioid receptor [7] were 107 nM and 47 nM, respectively. The Max stimulation in the data set listed under Rattus norvegicus [3] is 124%.

`C[C@H](c1ccccc1)[C@H](NC(=O)[C@H](Cc1c[nH]c2ccccc12)NC(=O)[C@@H]1CCCN1C(=O)[C@@H](N)Cc1ccc(O)cc1)C(N)=O` came in with an ED50 in the data set filed under Rattus norvegicus [2] of 209 nM. The results for the Ki at Mu-type opioid receptor [5] and on Mu-type opioid receptor [7] were 26.3 nM and 23.4 nM, respectively. This compound returned a Max stimulation in the data set filed under Rattus norvegicus [3] of 126%.

In turn, `NC(=O)[C@H](Cc1ccccc1)NC(=O)[C@H](Cc1c[nH]c2ccccc12)NC(=O)[C@@H]1CCCN1C(=O)[C@@H](N)Cc1ccc(O)cc1` [ENDOMORPHIN-1] displayed an ED50 in the data set filed under Rattus norvegicus [2] of 289 nM. The compound also showed a half-life in data set [10] of 4.9 min. Also, the Max stimulation in the data set filed under Rattus norvegicus [3] was 237%.
